Assay results from PMC9870020 (Tissue Barriers, 2022).
One block for each compound: values may come before it.

What was measured:
[1] = system: Caco-2 epithelial cell layers; experiment: Permeability of fluorescent markers; format: cell-based; details: Caco-2 layers
Outline: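 Caco-2 cells (passage 35–39) were grown 21 days on collagen-coated 0.33 cm2 inserts (0.4 µm pores) and equilibrated 30 min in warm HBSS. Test compound with FD-4 (0.25 mM) or other marker in HBSS was applied apically. Basolateral fluorescence (ex 485/em 520 nm) was read over 180 min against a calibration curve to give Papp. TEER was measured before and after. Triplicates, mean ± S.D.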

epithelial cell layers = details: cited from earlier work
epithelial cells = details: cited from earlier work
[2] = system: nasal epithelial cell layers; details: cited from earlier work
[3] = cited from earlier work
[4] = 2 mM; cited from earlier work
[5] = concentration of 625 µM; cited from earlier work

Compound: L-myr-ARRWR [L-R5]
Molecular weight limit of opening of TJs caused by L-R5 ([1]; L-R5 50 µM, from sodium fluorescein, FD-4 and FD-150 permeability): 150 kDa | Permeability of sodium fluorescein in the presence of L-R5 ([1]; Figure 5, L-R5 50 µM, 180 min, mean n = 3): higher permeability compared to FD-4 | Passage of the peptide across epithelial cell layers (epithelial cell layers): not to cross epithelial cell layers | Epithelial cytotoxicity in vitro (epithelial cells): lack of epithelial cytotoxicity | Reversibility of TJ modulation by the peptide [2]: rapidly reversible | Size of molecules transported paracellularly with L-R5 ([2]; nasal epithelial cell layers in vitro, previously shown): up to 4 kDa

Compound: CCCCCCCCCC(=O)[O-].[Na+] [C10, sodium caprate]
Toxicity of C10 [3]: no toxicity was demonstrated

Compound: CCCCCCCCCCCCOS(=O)(=O)[O-].[Na+] [SDS, Sodium dodecylsulfate]
Toxicity of SDS [4]: toxic

Compound: CC(C)(C)[C@]1(O)CC2OC(=O)CC23C(=O)OC2OC(=O)[C@H](O)C231 (stereo partly shown) [bilobalide, Bilobalide]
Cytotoxicity of bilobalide [5]: no cytotoxicity

Permeability of FD-4 (Papp) in the presence of L-R5 analogues ([1]; Figure 6A, peptides 50 µM, FD-4 0.25 mM, 180 min, mean n = 3): significantly lower than with L-R5
Compound: L-myr-ARRAR [LW-5]
